PubChem BioAssay
Calls of active or inactive are those of the source.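 Rule for the calls, unless noted: active = viability at or under a set limit in both replicates, limit being median viability minus 3 SD (cut at about 48% in these data, passing the limit was not always enough); inconclusive = at or under the limit in just one replicate; inactive = at or above the limit in both replicates.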

What was measured:
[1] = HUVEC growth inhibition – cell-based, human, primary screen (AID 575;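 active = viability at or below 30% in both replicate assays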;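 note: 100% = median of untreated cell wells with 0.1% DMSO on each plate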); details: HUVEC proliferation, CellTiter-Glo luminescence, 72 h; at 10 µM; stronger effect = lower value
Method in brief: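 material = primary HUVEC, no more than 12 passages | input = 1250 cells per well | controls = vehicle and MePR control wells | measured by = CTG luminescence | times = 72 h compound incubation | format = collagen-coated 384-well format | read-out = % viability vs DMSO wells | doses = single 10 µM dose, 0.1% DMSO, from 5x medium stock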

[2] = growth inhibitors of H69AR lung tumor, primary screen, human, duplicate replicates (AID 580); details: H69AR lung tumor cells viability, ATP luminescence, 72 h; at 10 µM; stronger effect = lower value;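 note: 100% = mean luminescence of untreated wells and 0% = no signal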
[3] = reversal of MRP1-mediated doxorubicin resistance, pilot screen, H69AR cells, doxorubicin co-treatment (AID 601;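 active = viability loss from added drug above about 55%, and viability with drug at most 40%, in both replicates, limit read from the data, passing the limit was not always enough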); details: CellTiter-Glo, 72 h, at 10 µM; for differential viability (reversal): stronger effect = higher value
[4] = 384-well plate pilot, post-Golgi transport modulator project, inhibition of yeast transport mutant growth (AID 636; in the data active = inhibition above about 31%); details: absorbance 615 nm, about 18 h, stronger effect = higher value
[5] = growth suppression of yeast trafficking mutant, preliminary HTS, modulators of trafficking downstream of Golgi apparatus project, 1536-format plate, OD 615 nm (AID 637; in the data active = inhibition above about 30%); details: yeast transport mutant growth, absorbance 615 nm, 18 h; stronger effect = higher value
[6] = H69AR cells + 2 uM doxorubicin, measured here: viability with 2 uM doxorubicin, stronger effect = lower value
[7] = H69AR cells, compound alone cytotoxicity

Structure (SMILES) | viability [1] | viability [2] | differential viability (reversal) ([3]; H69AR cells + 2 uM doxorubicin) | viability [3, 6] | viability [3, 7] | inhibition [4] | inhibition [5]
Cc1ccc(SC(C)c2nc(-c3ccccc3)no2)cc1 (configuration not stated) | 114% (inactive) | 99.9% (inactive) | 4.68% (inactive) | 95.2% | 99.9% | -6.13% (inactive) | -5.08% (inactive)
CCCOc1ccc(S(=O)(=O)NCCCN2CCOCC2)c2ccccc12 | 83.2% (inactive) | 90% (inactive) | 7.43% (inactive) | 82.6% | 90% | -6.13% (inactive) | 4.6% (inactive)
CCOC(=O)CSc1nnc(CNC(=O)c2ccc(OC)c(OC)c2)n1C | 107% (inactive) | 95.7% (inactive) | -2.17% (inactive) | 97.8% | 95.7% | -1.82% (inactive) | -2.54% (inactive)
S=c1[nH]c2ccc(Cl)cc2[nH]1 | 67.4% (inactive) | 84.9% (inactive) | 6.16% (inactive) | 78.7% | 84.9% | -3.42% (inactive) | 6.35% (inactive)
CCCCNC(=O)C(C#N)c1nc2ccccc2nc1N1CCCC1 (configuration not stated) | 89.2% (inactive) | 100% (inactive) | -1.2% (inactive) | 102% | 100% | -4.93% (inactive) | -4.29% (inactive)
CS(=O)(=O)Nc1ccc(C(=O)NCc2ccc3c(c2)OCO3)cc1 | 92.2% (inactive) | 96.2% (inactive) | 0.675% (inactive) | 95.5% | 96.2% | -8.29% (inactive) | -1.9% (inactive)
CCOc1ccc(OCc2cccc(C(=O)N3CCCC3)c2)cc1 | 110% (inactive) | 92.9% (inactive) | 6.89% (inactive) | 86% | 92.9% | -4.13% (inactive) | -3.49% (inactive)
Cc1cnn(C(=S)NCc2ccco2)c1 | 70.2% (inactive) | 84.5% (inactive) | -5.57% (inactive) | 90.1% | 84.5% | 2.24% (inactive) | -4.92% (inactive)
COc1ccc(NC(=O)COc2ccccc2)c(OC)c1 | 111% (inactive) | 104% (inactive) | 23.1% (inactive) | 81% | 104% | -5.6% (inactive) | 0.16% (inactive)
Cc1ccc(N2CCN(C(=O)c3ccccc3)CC2)c(C)c1 | 114% (inactive) | 91.1% (inactive) | 6.71% (inactive) | 84.4% | 91.1% | -7.33% (inactive) | 5.4% (inactive)
O=C(NCc1n[nH]c(=S)n1-c1ccc(F)cc1)c1ccco1 | 102% (inactive) | 96.2% (inactive) | 6.98% (inactive) | 89.2% | 96.2% | -0.53% (inactive) | -1.11% (inactive)
Cc1ccc2[nH]c(=O)c(CN(CCc3ccccc3)Cc3nnnn3CC3CCCO3)cc2c1 (configuration not stated) | 77.1% (inactive) | 78.5% (inactive) | 0.205% (inactive) | 78.3% | 78.5% | 1.45% (inactive) | -5.87% (inactive)
NC(=O)c1sc2nc3c(c(-c4ccco4)c2c1N)CCC3 | 75.7% (inactive) | 81.4% (inactive) | -16.8% (inactive) | 98.2% | 81.4% | -5.47% (inactive) | -8.57% (inactive)
O=C(CN1c2cccc3cccc(c23)S1(=O)=O)N1CCOCC1 | 105% (inactive) | 92.5% (inactive) | -0.865% (inactive) | 93.4% | 92.5% | -3.2% (inactive) | 0.16% (inactive)
O=C(CP(=O)(c1ccccc1)c1ccccc1)N1CCCCC1 | 111% (inactive) | 106% (inactive) | 19% (inactive) | 86.9% | 106% | -3.51% (inactive) | 6.83% (inactive)
O=C(Nc1ncnc2sc3c(c12)CCCCC3)c1ccco1 | 91.5% (inactive) | 73.8% (inactive) | -0.73% (inactive) | 74.5% | 73.8% | -2.08% (inactive) | 3.65% (inactive)
COc1ccccc1C1(CC(=O)N2CCOCC2)CCOC(C(C)C)C1 (configuration not stated) | 72.7% (inactive) | 88.8% (inactive) | -2.17% (inactive) | 91% | 88.8% | -5.47% (inactive) | -6.03% (inactive)
COC(=O)COc1ccc(C(=O)OC)cc1 | 92.8% (inactive) | 108% (inactive) | 10.4% (inactive) | 97.4% | 108% | -1.84% (inactive) | -2.38% (inactive)
CC(C(N)=O)N1C(=O)C2C3C=CC(C3)C2C1=O (configuration not stated) | 85.1% (inactive) | 106% (inactive) | 10.4% (inactive) | 95.2% | 106% | -1.6% (inactive) | -2.22% (inactive)
CN1CCN(C(=O)c2ccccc2N(Cc2ccccc2)S(C)(=O)=O)CC1 | 93.3% (inactive) | 91.6% (inactive) | 6.72% (inactive) | 84.9% | 91.6% | -6.1% (inactive) | -6.35% (inactive)
O=C(c1ccc(S(=O)(=O)N2CCOCC2)cc1)N1CCc2ccccc2C1 | 98.1% (inactive) | 91.1% (inactive) | 2.92% (inactive) | 88.2% | 91.1% | -2.37% (inactive) | 9.37% (inactive)

Structure (SMILES) | viability [1] | viability [2] | differential viability (reversal) ([3]; H69AR cells + 2 uM doxorubicin) | viability [3, 6] | viability [3, 7] | inhibition [4] | inhibition [5]
CCC(C)(C)n1nnnc1C(c1ccccc1OC)N1CCSCC1 (configuration not stated) | 99.6% (inactive) | 90% (inactive) | 7.71% (inactive) | 82.3% | 90% | -0.78% (inactive) | -4.76% (inactive)
Cc1ccnc(NC(=O)Nc2ccc(F)cc2)c1 | 99.9% (inactive) | 104% (inactive) | 12.9% (inactive) | 91.2% | 104% | -2.08% (inactive) | -8.41% (inactive)
COc1ccc(C(=O)N2CCN(C(=O)c3ccco3)CC2)cc1OC | 87.2% (inactive) | 95.9% (inactive) | 4.87% (inactive) | 91.1% | 95.9% | -5.73% (inactive) | 0.32% (inactive)
Cc1cc(C)c(S(=O)(=O)N(C)CC(N)=O)c(C)c1 | 95% (inactive) | 91.7% (inactive) | -12.6% (inactive) | 104% | 91.7% | 2.37% (inactive) | -4.13% (inactive)
O=C(Nc1cc(C(F)(F)F)ccc1Cl)c1cc(C2CC2)on1 | 96.4% (inactive) | 91% (inactive) | 3.55% (inactive) | 87.4% | 91% | -3.82% (inactive) | 0.63% (inactive)
CCOc1ccc(N(CC(=O)NCc2cccc(OC)c2)S(=O)(=O)c2c(C)noc2C)cc1 | 93.4% (inactive) | 91.2% (inactive) | -4.58% (inactive) | 95.8% | 91.2% | 0.27% (inactive) | -2.86% (inactive)
COc1ccc(S(=O)(=O)NC(C)C(=O)Nc2cccc(C(C)=O)c2)cc1 (configuration not stated) | 114% (inactive) | 98.1% (inactive) | 9.17% (inactive) | 88.9% | 98.1% | -4.8% (inactive) | 0.16% (inactive)
CCOc1ccc(C(=O)Cc2ccc3oc(C(=O)O)cc3c2)c(O)c1 | 89.4% (inactive) | 98.8% (inactive) | 10.4% (inactive) | 88.4% | 98.8% | -4.29% (inactive) | 7.62% (inactive)
CCC(=O)Nc1ccc(NC(=O)CSc2nnnn2C(C)C)cc1 | 111% (inactive) | 93% (inactive) | 3.14% (inactive) | 89.8% | 93% | -3.82% (inactive) | 4.13% (inactive)
CC(=O)N1C(=O)c2cccc3cccc(c23)C(=O)N1C(C)=O | 96.1% (inactive) | 91.8% (inactive) | -1.27% (inactive) | 93% | 91.8% | -1.05% (inactive) | -1.43% (inactive)
CCOC(=O)N1CCN(C(=O)C(NS(=O)(=O)c2cccc3nsnc23)c2ccccc2)CC1 (configuration not stated) | 100% (inactive) | 94.2% (inactive) | -6.95% (inactive) | 101% | 94.2% | -3.38% (inactive) | -0.63% (inactive)
O=C(NCCN1CCCCC1)c1ccc(=O)oc1 | 101% (inactive) | 99.2% (inactive) | 9.61% (inactive) | 89.6% | 99.2% | -8.03% (inactive) | -2.22% (inactive)
Cc1ccc(-c2nc(-c3cccnc3)no2)c(C)c1 | 78.9% (inactive) | 90.1% (inactive) | -0.56% (inactive) | 90.7% | 90.1% | -6.49% (inactive) | -9.52% (inactive)
CC(OC(=O)c1cccc(NS(C)(=O)=O)c1)C(=O)Nc1ccc(N2CCOCC2)cc1 (configuration not stated) | 98.9% (inactive) | 96% (inactive) | 9.84% (inactive) | 86.1% | 96% | 0.78% (inactive) | -2.54% (inactive)
COC(=O)c1sccc1NC(=O)c1ccncc1 | 115% (inactive) | 86.4% (inactive) | 8.91% (inactive) | 77.5% | 86.4% | -3.95% (inactive) | 5.56% (inactive)
CCN1CCN(C(=O)c2cn(CCOC)c(=O)c3c2c2ccccc2n3C)CC1 | 106% (inactive) | 90.6% (inactive) | -2.77% (inactive) | 93.4% | 90.6% | -2.86% (inactive) | -5.4% (inactive)
CCN(CC(=O)NC(=O)NCc1ccco1)Cc1nc2ccccc2c(=O)[nH]1 | 86.5% (inactive) | 79.7% (inactive) | 2.42% (inactive) | 77.3% | 79.7% | -0.78% (inactive) | 1.43% (inactive)
CN1CCN(C(=O)CN(Cc2ccc(Cl)cc2)S(C)(=O)=O)CC1 | 93.3% (inactive) | 94.5% (inactive) | -1.31% (inactive) | 95.8% | 94.5% | -1.45% (inactive) | 4.44% (inactive)
CN1CCN(CC#CCC(O)(c2ccccc2)C2CCCC2)CC1 (configuration not stated) | 102% (inactive) | 91.7% (inactive) | 1.13% (inactive) | 90.5% | 91.7% | -6.4% (inactive) | -2.38% (inactive)
CSc1ccccc1NS(=O)(=O)c1ccccc1 | 101% (inactive) | 102% (inactive) | 10.8% (inactive) | 90.8% | 102% | -4.61% (inactive) | 0% (inactive)
